Assays:
Candida albicans [1] = experiment: Antifungal activity against Candida albicans ATCC 90028 at 0.125 ug/ml after 18 hrs relative to control; assay type: functional
Procedure, shortened: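 Planktonic broth microdilution per M27-A3 in MOPS-buffered RPMI 1640 (pH 7.0), final inoculum 1.8×10^3 cells/mL, compounds 0.0313–16 µg/mL from 1600 µg/mL stocks in ethanol or DMSO. Incubated at 35°C without agitation; OD405 read at 18 and 48 h. % inhibition was derived from test, sterility (no inoculum) and solvent growth-control wells. Amphotericin B at 0.5 µg/mL served as the 100% control.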

Caco-2 = experiment: Cytotoxicity against human Caco2 cells assessed as reduction in cell viability at 16 ug/ml after 18 hrs by XTT assay ralative to control; assay type: cell-based; conditions: caco-2, 18 h
Procedure, shortened: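 Caco-2 cells were exposed to compound at 256, 16 or 0.0313 µg/mL for 18 h, then given XTT reagent for 4–6 h. Absorbance was read at 475 nm with a 660 nm reference, and viability and toxicity were expressed as %. CC50 was taken as the concentration giving 50% viability loss. Means ± SD of three independent experiments, samples in duplicate.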

Candida albicans [2] = experiment: Synergistic antifungal activity against Candida albicans ATCC 90028 at 80 ug/ml after 48 hrs in presence of 20 ug/ml fluconazol by checkerboard assay relative to control; assay type: functional
Procedure, shortened: (§1)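 Checkerboard in C. albicans ATCC 90028, inoculum prepared per CLSI M27-A3 in RPMI. Fluconazole serially diluted 80-1.25 µg/mL across the plate against the partner compound at 80-1.25 µg/mL final. Incubated 48 h at 35°C. Metabolic activity read by XTT reduction at 475 nm (660 nm reference), given as % of the untreated growth control.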

Candida albicans [3] = experiment: Synergistic antifungal activity against Candida albicans ATCC 90028 at 80 ug/ml after 48 hrs in presence of 5 ug/ml fluconazol by checkerboard assay relative to control; assay type: functional; procedure, shortened: as §1
Candida albicans [4] = experiment: Synergistic antifungal activity against Candida albicans ATCC 90028 at 40 ug/ml after 48 hrs in presence of 10 ug/ml fluconazol by checkerboard assay relative to control; assay type: functional; procedure, shortened: as §1
Candida albicans [5] = experiment: Synergistic antifungal activity against Candida albicans ATCC 90028 at 20 ug/ml after 48 hrs in presence of 20 ug/ml fluconazol by checkerboard assay relative to control; assay type: functional; conditions: ATCC 90028, 48 h, read-out: GI; procedure, shortened: as §1
Candida albicans [6] = experiment: Synergistic antifungal activity against Candida albicans ATCC 90028 at 10 ug/ml after 48 hrs in presence of 20 ug/ml fluconazol by checkerboard assay relative to control; assay type: functional
Procedure, shortened: (§2)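 Checkerboard per M27-A3 against ATCC 90028: fluconazole at 80–1.25 µg/mL horizontally and partner compound at 80–1.25 µg/mL vertically, 100 µL yeast inoculum per well, 35°C for 48 h. After 48 h, metabolic activity was measured by XTT reduction at 475 nm (660 nm reference) relative to untreated growth control. FIC index is the sum of the FICs; <1 was defined as synergism and >1 as antagonism.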

Candida albicans [7] = experiment: Synergistic antifungal activity against Candida albicans ATCC 90028 at 10 ug/ml after 48 hrs in presence of 1.25 ug/ml fluconazol by checkerboard assay relative to control; assay type: functional; procedure, shortened: as §2
Candida albicans [8] = experiment: Synergistic antifungal activity against Candida albicans ATCC 90028 at 5 ug/ml after 48 hrs in presence of 40 ug/ml fluconazol by checkerboard assay relative to control; assay type: functional; procedure, shortened: as §1
Candida albicans [9] = experiment: Synergistic antifungal activity against Candida albicans ATCC 90028 at 2.5 ug/ml after 48 hrs in presence of 5 ug/ml fluconazol by checkerboard assay relative to control; assay type: functional
Procedure, shortened: (§3)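 Checkerboard microdilution (M27-A3) on C. albicans ATCC 90028 in RPMI 1640: fluconazole (80-1.25 µg/mL) crossed with tetrazole (80-1.25 µg/mL final), incubated at 35°C for 48 h. Growth by OD405 at 18 and 48 h, endpoint taken as 100% inhibition. FIC index = sum of the two agents' FICs; <1 synergism, >1 antagonism.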

Candida albicans [10] = experiment: Synergistic antifungal activity against Candida albicans ATCC 90028 at 2.5 ug/ml after 48 hrs in presence of 1.25 ug/ml fluconazol by checkerboard assay relative to control; assay type: functional; procedure, shortened: as §3
Candida albicans [11] = experiment: Antifungal activity against Candida albicans ATCC 90028 assessed as inhibition of metabolic activity at 2.5 ug/ml after 48 hrs in presence of 80 ug/ml fluconazol by XTT assay relative to control; assay type: functional; conditions: values are per cent of control
Procedure, shortened: (§4)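 C. albicans ATCC 90028 in checkerboard: fluconazole serial dilutions (80-1.25 µg/mL) crossed with tetrazole (80-1.25 µg/mL final), M27-A3 inoculum in RPMI 1640, 35°C for 48 h. Metabolic activity measured by XTT reduction, read at 475 nm (660 nm reference). Activity expressed relative to untreated growth control absorbance.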

Candida albicans [12] = experiment: Antifungal activity against Candida albicans ATCC 90028 assessed as inhibition of metabolic activity at 2.5 ug/ml after 48 hrs in presence of 1.25 ug/ml fluconazol by XTT assay relative to control; assay type: functional; conditions: values are per cent of control; procedure, shortened: as §4
Candida albicans [13] = experiment: Antifungal activity against Candida albicans ATCC 90028 assessed as inhibition of metabolic activity at 1.25 ug/ml after 48 hrs in presence of 20 ug/ml fluconazol by XTT assay relative to control; assay type: functional; conditions: values are per cent of control
Procedure, shortened: (§5)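 Checkerboard against strain ATCC 90028, inoculum per M27-A3: fluconazole 80-1.25 µg/mL on one axis, tetrazole 80-1.25 µg/mL on the other. Plates at 35°C for 48 h, then XTT metabolic reduction read at 475 nm (660 nm reference). Activity is the drop in mean absorbance against untreated growth control. FICs and their summed FIC index are taken at 50% reduction in metabolic activity.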

Candida albicans [14] = experiment: Antifungal activity against Candida albicans ATCC 90028 after 48 hrs in presence of fluconazol by XTT assay; assay type: functional; conditions: ATCC 90028, 48 h; procedure, shortened: as §5
Candida albicans [15] = experiment: Antifungal activity against Candida albicans ATCC 90028 assessed as FIC at 80 ug/ml in presence of fluconazol after 48 hrs by checkerboard-based XTT assay; assay type: functional; procedure, shortened: as §5
Candida albicans [16] = experiment: Antifungal activity against Candida albicans ATCC 90028 assessed as metabolic activity at 40 ug/ml after 48 hrs in presence of 20 ug/ml fluconazol by XTT assay relative to control
Candida albicans [17] = experiment: Antifungal activity against Candida albicans ATCC 90028 assessed as metabolic activity at 20 ug/ml after 48 hrs in presence of 10 ug/ml fluconazol by XTT assay relative to control
Candida albicans [18] = experiment: Antifungal activity against Candida albicans ATCC 90028 assessed as metabolic activity at 80 ug/ml after 48 hrs in presence of 1.25 ug/ml fluconazol by XTT assay relative to control

Row | Compound | Activity (Candida albicans [1]) | Activity (Caco-2) | growth inhibition (GI) (Candida albicans [2]) | growth inhibition (GI) (Candida albicans [3]) | growth inhibition (GI) (Candida albicans [4]) | inhibition of growth at 20 µg/mL (Candida albicans [5]) | growth inhibition (GI) (Candida albicans [6]) | growth inhibition (GI) (Candida albicans [7]) | growth inhibition (GI) (Candida albicans [8]) | growth inhibition (GI) (Candida albicans [9]) | growth inhibition (GI) (Candida albicans [10]) | residual activity (Candida albicans [11]) | residual activity (Candida albicans [12]) | residual activity (Candida albicans [13]) | MIC (Candida albicans [14]) | FIC (Candida albicans [15]) | Metabolic activity (Candida albicans [16]) | Metabolic activity (Candida albicans [17]) | Metabolic activity (Candida albicans [18])
1 | Cc1ccc(-c2nnn(CCCN3CCOCC3)n2)cc1 | 99.57% | 27.73% | 99.71% | 97.8% | 99.69% | 99.1% | 98.99% | 97.81% | 99.15% | 98.33% | 98.95% | 84.01% | 100% | 100% | 20 µg/mL | >1.25 | 54.14% | 46.94% | 100%
2 | CCOC(=O)CCn1nnc(-c2ccccc2)n1 | 99.13% | 50.46% | 99.59% | 99.18% | 99.53% | 99.5% | 99.46% | 99.72% | 99.51% | 99.08% | 99.79% | 72.63% | 90.2% | 62.2% | 80 µg/mL | >5 | 54.82% | 59.93% | 41.98%
3 | ClCCCn1nnnc1-c1ccccc1Cl | 100% | 25.49% | 99.74% | 99.27% | 99.59% | 99.7% | 99.61% | 99.86% | 99.25% | 98.94% | 100% | 80.42% | 0% | 60.65% | 80 µg/mL | >5 | 74.1% | 68.01% | 2.6%

— ChEMBL document CHEMBL4145471, “New 1,5 and 2,5-disubstituted tetrazoles-dependent activity towards surface barrier of Candida albicans” (Eur J Med Chem, 2018)
